The test system of test [1] is Human immunodeficiency virus 1. The test is described as follows: Antiviral activity against HIV1 MDR/B harboring protease L10I, K14R, L33I, M36I, M46I, F53I, K55R, I62V, L63P, A71V, G73S, V82A, L90M, I93L mutant infected in PHA-PBM cells assessed as inhibition of p24 Gag protein production. The format is functional, organism-based. The following applies: Human immunodeficiency virus 1, MDR/B, PBMC. Summed up: (§1)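 EC50 measured against each isolate. Assays run in duplicate. Values are means (±1 standard deviation) from two or three independent experiments. Fold-change for each isolate is its EC50 relative to the EC50 for wild-type HIV-1ERS104pre.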

For test [2], the system named is Human immunodeficiency virus 1. Kind of test: Antiviral activity against HIV1 MDR/C harboring protease L10I, I15V, K20R, L24I, M36I, M46L, I54V, I62V, L63P, K70Q, V82A, and L89 mutant infected in PHA-PBM cells assessed as inhibition of p24 Gag protein production. The format is functional, organism-based. As to conditions: Human immunodeficiency virus 1, MDR/C, PBMC. In outline: as §1

For test [3], the system named is Human immunodeficiency virus 1. The test is described as follows: Antiviral activity against HIV1 MDR/G harboring protease L10I, V11I, T12E, I15V, L19I, R41K, M46L, L63P, A71T, V82A, and L90M mutant infected in PHA-PBM cells assessed as inhibition of p24 Gag protein production. The format is functional, organism-based. The following applies: Human immunodeficiency virus 1, MDR/G, PBMC. Summed up: as §1

The test system of test [4] is Human immunodeficiency virus 1. Kind of test: Antiviral activity against HIV1 MDR/TM harboring protease L10I, K14R, R41K, M46L, I54V, L63P, A71V, V82A, L90M, I93L mutant infected in PHA-PBM cells assessed as inhibition of p24 Gag protein production. Format: functional, organism-based. As to conditions: Human immunodeficiency virus 1, MDR/TM, PBMC. In outline: as §1

Test [5] addresses Protease (Human immunodeficiency virus 1, UniProt Q9YQ12). The test is described as follows: Inhibition of HIV1 protease using hexapeptide Ac-Thr-Ile-Nle-Nle-Gln-Arg-NH2 as substrate by fluorimetric assay.
For test [6], the system named is Human immunodeficiency virus 1. The test is described as follows: Antiviral activity against HIV1 […] infected in human MT2 cells by MTT assay. Format: functional, organism-based. As to conditions: Human immunodeficiency virus 1, MT2. In outline: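 MT-2 human T-lymphoid cells (2 × 10^3) infected with 100 TCID50 of HIV-1LAI and cultured with inhibitor present. IC50 read out by MTT assay.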
For orientation: Formazan colour is commonly taken as a measure of viable cells.

Test [7] has as its system Human immunodeficiency virus 1. The test is described as follows: Antiviral activity against wild type HIV1 ERS104 infected in PHA-PBM cells assessed as inhibition of p24 Gag protein production. The format is functional, organism-based. The following applies: Human immunodeficiency virus 1, ERS104, PBMC. In outline:
as §1

Test [8] deals with Human immunodeficiency virus 1. Kind of test: Ratio of EC50 for HIV1 MDR/B harboring protease L10I, K14R, L33I, M36I, M46I, F53I, K55R, I62V, L63P, A71V, G73S, V82A, L90M, I93L mutant to EC50 for HIV1 ERS104 harboring wild type protease. Format: functional. Summed up:
(§2)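 Fold-change: EC50 against each multidrug-resistant HIV-1 isolate divided by EC50 against wild-type HIV-1ERS104pre. Assays run in duplicate; values are means (±1 standard deviation) from two or three independent experiments.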

In test [9] the test system is Human immunodeficiency virus 1. Kind of test: Ratio of EC50 for HIV1 MDR/C harboring protease L10I, I15V, K20R, L24I, M36I, M46L, I54V, I62V, L63P, K70Q, V82A, and L89 mutant to EC50 for HIV1 ERS104 harboring wild type protease. The format is functional. Summed up:
as §2

The subject of test [10] is Human immunodeficiency virus 1. The test is described as follows: Ratio of EC50 for HIV1 MDR/G harboring protease L10I, V11I, T12E, I15V, L19I, R41K, M46L, L63P, A71T, V82A, and L90M mutant to EC50 for HIV1 ERS104 harboring wild type protease. Format: functional. Summed up:
as §2

Test [11] relates to Human immunodeficiency virus 1. Kind of test: Ratio of EC50 for HIV1 MDR/TM harboring protease L10I, K14R, R41K, M46L, I54V, L63P, A71V, V82A, L90M, I93L mutant to EC50 for HIV1 ERS104 harboring wild type protease. The format is functional. Summed up: as §2

Each structure is given as a SMILES string. pEC50, pIC50, pKi: −log10 of the molar value.

In general, pEC50 refers to the EC50 on a negative log10 scale, so that one unit is a factor of ten. The term pKi denotes the negative decadic logarithm of the Ki, by convention in mol/L. As a reminder, the pIC50 is −log10 of the IC50, conventionally taken in molar units. Read a low pIC50 as a high IC50.

Sequence of Protease (Q9YQ12 whole entry): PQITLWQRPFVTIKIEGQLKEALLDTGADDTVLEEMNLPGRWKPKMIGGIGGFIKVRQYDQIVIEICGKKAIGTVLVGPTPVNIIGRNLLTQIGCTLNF

Take `CC(C)CN(C[C@@H](O)[C@H](Cc1ccccc1)NC(=O)O[C@H]1CO[C@H]2OCC[C@H]21)S(=O)(=O)c1ccc(N)cc1`: the pEC50 in test [1] is 7.72; in test [2], 7.96; in [3], 7.96; in [4], 7.55.

In test [5], `COc1ccc(S(=O)(=O)N(CC(C)C)C[C@@H](O)[C@H](Cc2ccccc2)NC(=O)O[C@@H]2C[C@@H]3[C@H](NC(C)=O)CO[C@@H]3C2)cc1` gave a pKi of 11.13. Besides, the negative-log IC50 (pIC50) in test [6] was 7.60.

`COc1ccc(S(=O)(=O)N(CC(C)C)C[C@@H](O)[C@H](Cc2ccccc2)NC(=O)O[C@@H]2C[C@@H]3[C@@H](NC(C)=O)CO[C@@H]3C2)cc1`: the pKi in test [5] is 11.12. For the same compound, the pIC50 in test [6] was 7.51.

`COC(=O)N[C@@H]1CO[C@@H]2C[C@H](OC(=O)N[C@@H](Cc3ccccc3)[C@H](O)CN(CC(C)C)S(=O)(=O)c3ccc(OC)cc3)C[C@H]12`: the negative-log IC50 (pIC50) in [6] is 8.80. The pEC50 in [7] was 7.54; in [1], 7.12; in test [2], 7.52; in [3], 7.41; in test [4], 7.13. For the same compound, the “Ratio EC50” value in test [8] is reported as 3; in test [9] it was 1; in test [10], 1; in [11], 3.

Regarding `COC(=O)N[C@H]1CO[C@@H]2C[C@H](OC(=O)N[C@@H](Cc3ccccc3)[C@H](O)CN(CC(C)C)S(=O)(=O)c3ccc(OC)cc3)C[C@H]12`, the pKi in test [5] is 11.40. In test [6], this compound showed a pIC50 of 8.34. Moreover, the pEC50 in test [7] is 8.52; in test [1], 7.74; in test [2], 7.82; in test [3], 7.70; in test [4], 7.62. The “Ratio EC50” value in [8] worked out at 6; in test [9], 5; in test [10], 7; in [11], 8.

Regarding `COc1ccc(S(=O)(=O)N(CC(C)C)C[C@@H](O)[C@H](Cc2ccccc2)NC(=O)O[C@@H]2C[C@@H]3[C@H](NS(C)(=O)=O)CO[C@@H]3C2)cc1`, the negative logarithm of the Ki (pKi) in test [5] was 10.49. In addition, the pIC50 in test [6] was 7.55.

`COc1ccc(S(=O)(=O)N(CC(C)C)C[C@@H](O)[C@H](Cc2ccccc2)NC(=O)O[C@@H]2C[C@@H]3[C@@H](NS(C)(=O)=O)CO[C@@H]3C2)cc1` showed a pKi in test [5] of 9.74. For the same compound, the pIC50 in test [6] is 7.30.

In turn, `COc1ccc(S(=O)(=O)N(CC(C)C)C[C@@H](O)[C@H](Cc2ccccc2)NC(=O)O[C@@H]2C[C@@H]3[C@@H](OC(=O)N(C)C)CO[C@@H]3C2)cc1` had a negative logarithm of the Ki (pKi) in [5] of 10.70. The same compound gave a pIC50 in [6] of 8.33.

The record behind these values is ChEMBL document CHEMBL1955842, “Substituent effects on P2-cyclopentyltetrahydrofuranyl urethanes: design, synthesis, and X-ray studies of potent HIV-1 protease inhibitors” (Bioorg Med Chem Lett, 2012).
